Assays:
[1] = substrate: C[C@@H](O)[C@H]1C(=O)N2C(C(=O)O)=C(SCCNC=N)C[C@H]12; assay: Activity of Aeromonas hydrophila beta lactamase CphA at pH 8.0
Outline: (§1)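 Wild-type CphA kinetics with imipenem as substrate, measured in a mixed buffer adjusted to the stated pH with HCl or NaOH. The buffer held 40 mM sodium acetate, 20 mM each of cacodylate, MOPS, TAPS, CHES and CAPS, and 20 μg/ml BSA. Runs were at 30°C in thermostatted cells. Km and kcat came from initial rates. At pH 10 only kcat/Km was taken, because imipenem hydrolyses spontaneously.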

[2] = substrate: C[C@@H](O)[C@H]1C(=O)N2C(C(=O)O)=C(SCCNC=N)C[C@H]12; assay: Activity of Aeromonas hydrophila beta lactamase CphA at pH 9.0; outline: as §1
[3] = substrate: C[C@@H](O)[C@H]1C(=O)N2C(C(=O)O)=C(SCCNC=N)C[C@H]12; assay: Activity of Aeromonas hydrophila beta lactamase CphA at pH 7.0; outline: as §1

B1: Beta-lactamase (Aeromonas hydrophila), Q44079 (protein)
chain: MMKGWMKCGLAGAVVLMASFWGGSVRAAGMSLTQVSGPVYVVEDNYYVQENSMVYFGAKGVTVVGATWTPDTARELHKLIKRVSRQPVLEVINTNYHTDRAGGNAYWKSIGAKVVSTRQTRDLMKSDWAEIVAFTRKGLPEYPDLPLVLPNVVHEGDFTLQEGKLRAFYAGPAHTPDGIFVYFPDQQVLYGNCILKEKLGNLSFADVKAYPRTLERLKAMKLPIKTVVGGHDSPLHGPELIDHYEALIKAAPQS
[1]
  Km: 83 µM
  kcat: 140 s⁻¹
[2]
  Km: 63 µM
  kcat: 49 s⁻¹
[3]
  Km: 120 µM
  kcat: 210 s⁻¹

Reference: ChEMBL document CHEMBL1143847, “Competitive inhibitors of the CphA metallo-beta-lactamase from Aeromonas hydrophila” (Antimicrob Agents Chemother, 2007)
